Source: PubChem (Johns Hopkins Ion Channel Center)
KCNQ1 act: potentiators or activators of KCNQ1 channel, primary screen, cell-based, thallium flux, high-throughput | B-score at 10 µM | Potassium voltage-gated channel subfamily KQT member 1 (Homo sapiens), P51787 | CHO-K1 KCNQ1, thallium flux FluxOR fluorescence; stronger effect = higher value | hit rate 0.35% among 310,000;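 active = fluorescence ratio B-score, a plate-corrected score, at least three library SD, with initial intensity B-score within 5 SD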
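Schedule – 37 °C overnight plating, 90-min dark dye load, 20-min compound pretreatment · System – stable KCNQ1 CHO-K1 line · Probe or stimulus – thallium- and potassium-containing depolarizing buffer · Measured by – kinetic FluxOR fluorescence, 10 s baseline plus 110 s post-stimulus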
KCNK3 inh: human KCNK3 channel inhibitors, primary screen, CHO cells, FluxOR thallium flux, B-score; Potassium channel subfamily K member 3 (Homo sapiens), O14649; FluxOR fluorescence; stronger effect = lower value; B-score at 10 µM; hit rate 0.84% among 340,000; AID 602410, 2012;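 active = B-score under library mean minus 4 SD, starting fluorescence ratio at most library mean plus 5 SD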;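 note: more negative B-score means stronger inhibition of thallium flux through KCNK3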
KCNK9 block: KCNK9 potassium channel inhibitors, primary screen, HEK293 cells, thallium flux; Potassium channel subfamily K member 9 (Homo sapiens), Q9NPC2; FluxOR thallium flux fluorescence; stronger effect = lower value; B-score at 10 µM; hit rate 1.2% among 310,000; AID 488922, 2010;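 active = ratio B-score over 3 SD below the library mean, with starting fluorescence within 5 SD of its mean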;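 note: negative B-score means less thallium flux so channel inhibition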
hERG rescue: hERG rescue from dofetilide block, primary screen, cell-based, CHO-hERG, FluxOR thallium flux, dofetilide IC70; Voltage-gated inwardly rectifying potassium channel KCNH2 (Homo sapiens), Q12809; dofetilide IC70 present; activation (rescue from dofetilide block), less the hit threshold, % at 10 µM; hit rate 0.51% among 310,000;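 active = activation above the mean of controls blocked by dofetilide plus 5 SD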;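 note: thallium influx through hERG after potassium depolarization seen as dye fluorescence rise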
Target sequence (Q12809 whole entry, looked up): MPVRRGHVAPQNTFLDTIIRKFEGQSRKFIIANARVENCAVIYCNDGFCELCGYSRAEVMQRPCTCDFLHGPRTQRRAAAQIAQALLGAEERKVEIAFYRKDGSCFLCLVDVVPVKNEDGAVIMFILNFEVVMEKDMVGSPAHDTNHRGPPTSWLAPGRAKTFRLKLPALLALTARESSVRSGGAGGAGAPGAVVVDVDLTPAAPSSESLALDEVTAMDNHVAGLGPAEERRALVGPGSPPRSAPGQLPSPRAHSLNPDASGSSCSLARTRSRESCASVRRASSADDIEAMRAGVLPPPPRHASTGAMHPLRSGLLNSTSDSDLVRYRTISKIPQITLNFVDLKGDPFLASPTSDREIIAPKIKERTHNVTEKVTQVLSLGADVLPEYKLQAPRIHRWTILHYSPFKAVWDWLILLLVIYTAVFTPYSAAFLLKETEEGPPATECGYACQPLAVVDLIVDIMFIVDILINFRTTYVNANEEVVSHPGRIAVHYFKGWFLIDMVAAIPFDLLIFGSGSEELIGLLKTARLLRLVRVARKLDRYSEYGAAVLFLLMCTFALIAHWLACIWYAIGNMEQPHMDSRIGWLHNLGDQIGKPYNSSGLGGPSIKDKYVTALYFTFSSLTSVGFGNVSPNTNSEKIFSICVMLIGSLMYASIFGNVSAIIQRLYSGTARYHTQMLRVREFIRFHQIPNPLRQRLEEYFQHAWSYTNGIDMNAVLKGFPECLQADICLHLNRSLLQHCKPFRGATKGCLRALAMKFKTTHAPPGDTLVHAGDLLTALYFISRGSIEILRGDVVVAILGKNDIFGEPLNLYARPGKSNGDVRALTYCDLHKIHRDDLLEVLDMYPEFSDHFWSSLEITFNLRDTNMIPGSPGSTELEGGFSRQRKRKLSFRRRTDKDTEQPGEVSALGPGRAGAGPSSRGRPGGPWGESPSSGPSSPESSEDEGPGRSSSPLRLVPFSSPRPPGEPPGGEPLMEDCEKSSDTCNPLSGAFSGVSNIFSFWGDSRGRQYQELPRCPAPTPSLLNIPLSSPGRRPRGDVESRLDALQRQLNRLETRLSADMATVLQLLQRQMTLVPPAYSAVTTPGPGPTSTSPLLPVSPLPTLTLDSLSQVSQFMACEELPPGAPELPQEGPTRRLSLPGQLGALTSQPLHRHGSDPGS
KCNQ1 inh: inhibitors of human KCNQ1 channel, primary screen, cell-based, thallium flux, high-throughput; CHO-K1 KCNQ1, FluxOR thallium flux fluorescence; stronger effect = higher value; B-score at 10 µM; hit rate 1.3% among 310,000;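 active = compounds whose thallium flux B-score, printed positive for inhibition, exceeds three library SD while starting fluorescence stays within three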;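 note: channel opened by potassium depolarization with thallium stimulus after 20 min compound exposure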
The depositor's hits bear a star; i = inactive; . = no result shown. Rows were chosen to be rich in hits. Some 3.1% of all compounds tested hit in one or more screens of this group.

SMILES	KCNQ1 act	KCNK3 inh	KCNK9 block	hERG rescue	KCNQ1 inh
COc1ccc(N2CCN(C(=S)Nc3ccccc3OC)CC2)cc1	i	i	i	-8	i
Clc1ccc(N2N=C(c3cccs3)CC2c2ccco2)cc1 (stereo not drawn)	i	i	i	-10	8*
CNC(=O)CSCc1cnn(-c2ccccc2)c1-n1cccc1	i	i	i	-5	i
O=C(CS(=O)CC(=O)NC12CC3CC(CC(C3)C1)C2)Nc1ccc(F)cc1 (stereo not drawn)	i	i	i	-2	i
CC(C)(C)c1cc(CP(=O)(c2ccccc2)c2ccccc2)cc(C(C)(C)C)c1O	i	i	i	-7	6*
COC(=O)c1cc2sccc2n1Cc1nc(-c2ccc(Cl)cc2)oc1C	i	i	i	-2	i
N#C/C(=C\c1ccc(-c2ccccc2[N+](=O)[O-])o1)C(=O)Nc1nc(-c2cccs2)cs1	i	i	i	12*	i
CCOC(=O)C1=C(C)N2C(=C(C#N)[C@@H]1c1ccc(C(=O)OC)cc1)SC[C@@]2(O)C(C)(C)C	i	i	i	-20	6*
COc1ccc(C)cc1NC(=O)CN(C)S(=O)(=O)c1ccc2c(c1)CC(C)N2C(C)=O (stereo not drawn)	i	i	i	-12	i
Cc1ccc(N=Nc2ccc(O)c3ncccc23)cc1C	11*	i	i	-1	i
COc1ccc(CNC(=O)C2CCN(C(=O)c3csc(Nc4ccc(C)cc4)n3)CC2)cc1	i	i	i	-11	i
S=c1[nH]nc(-c2ccco2)n1/N=C/c1ccc(Cl)cc1Cl	i	i	i	-6	i
CC1CCC(C(C)C)C(OC(=O)CSc2nc(N)cc(=O)[nH]2)C1 (stereo not drawn)	i	i	i	-13	i
Cc1cccc(C)c1Nc1nnc(SCc2cc([N+](=O)[O-])cc3c2OCOC3)s1	i	i	-6.7*	-15	i
NC(=O)C1Cc2ccccc2CN1C(=O)c1nn(Cc2ccccc2)c(=O)c2ccccc12 (stereo not drawn)	.	i	.	.	.
COC(=O)Cc1c[nH]c2cccc(OCC(O)CN(Cc3ccc([N+](=O)[O-])cc3)C(C)(C)C)c12 (stereo not drawn)	i	i	-7.8*	-11	i
Cc1sc2nc(SCC(=O)c3cc(C)n(CC4CCCO4)c3C)n(C(C)C)c(=O)c2c1C (stereo not drawn)	i	-8.8*	i	-5	i
Cc1c(C(=O)N2CCN(c3ccccn3)CC2)sc2ncnc(N3CCN(c4ccccc4)CC3)c12	i	i	i	-10	i
CC(=O)OCC1=C(C(=O)O)N2C(=O)C(NC(=O)C(C)Cn3nc(C)c(Cl)c3C)C2SC1 (stereo not drawn)	i	i	i	5.6*	i
CC(CC12CC3CC(CC(C3)C1)C2)NCc1ccccc1O (stereo not drawn)	i	i	i	-13	6*
O=S(=O)(c1ccc(-c2n[nH]c(=S)o2)cc1)N1CCCCC1	i	i	i	-13	i
Cc1ccc(-n2[nH]c(C)c(/C=N/Nc3ccc([N+](=O)[O-])cc3[N+](=O)[O-])c2=O)cc1	i	i	i	-9	7*
COc1ccc(/C(O)=C/c2nc3ccc(C(=O)NCCc4cccc(C)c4)cc3[nH]c2=O)cc1OC	i	i	-8*	-12	i
CCNc1nc(SCCOc2ccc(C)cc2)nc(N(C)C)n1	i	i	i	-11	i
O=C(Nc1cc(C(F)(F)F)ccc1-n1cncn1)c1ccc(F)cc1Cl	.	i	.	.	.
SMILES	KCNQ1 act	KCNK3 inh	KCNK9 block	hERG rescue	KCNQ1 inh
Cc1ccc(S(=O)(=O)Nc2ccc3c(c2)C(=O)N([C@H](C)CO)C[C@H](C)[C@@H](CN(C)Cc2ccccc2)O3)cc1	.	-10*	.	.	.
O=C(NC(=S)Nc1ccc(N2CCCCC2)c(Cl)c1)c1cccs1	65*	i	i	13*	i
O=C(CN1CCN(S(=O)(=O)N2CCOCC2)CC1)Nc1cc(Cl)ccc1Cl	i	i	i	-7	i
CCOc1ccc(CN2CCN(c3ncnc4scc(-c5ccccc5)c34)CC2)cc1	i	i	i	-12	i
COc1ccc(N2CCN(C(=S)NC(=O)c3cccs3)CC2)c([N+](=O)[O-])c1	13*	i	i	-7	i
Cc1ccc(S(=O)(=O)N2CCC(Oc3cccc(C(F)(F)F)c3)CC2)cc1	i	i	i	-8	i
O=C(CN1CCN(Cc2ccccc2)CC1)NC(=O)NC1CCCCC1	i	i	i	-4	i
C=CCn1c2ccccc2c2nnc(SCN3C(=O)c4ccccc4C3=O)nc21	i	i	i	-9	6*
O=C(Nc1nnc(Cc2ccccc2)s1)c1cccnc1	i	i	i	6.3*	i
COC(=O)C1=C(C)NC(C)=C(C(=O)O[C@@H]2CCCN(Cc3ccccc3)C2)[C@@H]1c1cccc([N+](=O)[O-])c1	i	i	i	-15	7*
CCOC(=O)c1ccc(NC(=O)c2ccc[n+]([O-])c2)cc1	i	i	i	-2	i
O=[N+]([O-])c1ccc(S(=O)(=O)NCC2CC3CCC2C3)cc1 (stereo not drawn)	i	i	i	-3	7*
Cc1ccnc(NC(=O)CCN2C(=O)c3ccccc3S2(=O)=O)n1	i	i	i	-6	i
CCOCCc1c(O)nc(SC)[nH]c1=O	8*	i	i	0	i
O=c1c2ccccc2[nH]c(=S)n1CCC1=CCCCC1	26*	i	i	11*	i
O=C(Nc1nc(-c2ccccc2)cs1)c1ccc(N2CCOCC2)c([N+](=O)[O-])c1	i	i	i	-10	7*
CCCN1C(=O)/C(=C/C=C2\N(CC)c3ccccc3C2(C)C)SC1=S	i	i	i	-12	8*
Cc1cccc(S(=O)(=O)c2c(N)n(Cc3ccco3)c3nc4ccccc4nc23)c1	i	i	i	-10	6*
O=C(O)c1ccc(S(=O)(=O)/N=C2\C=C(Nc3ccccc3F)C(=O)c3ccccc32)cc1	i	i	i	3	i
Cc1ccc(NC(=S)Nc2cccc3ccccc23)cc1	i	i	i	-6	i
O=C(Nc1cccc(Cl)c1)OCCOCCOC(=O)Nc1cccc(Cl)c1	.	i	.	.	.
Cc1cc(C)c2c(=N)c3ccccc3n(CCCCCCCCn3c4ccccc4c(=N)c4c(C)cc(C)nc43)c2n1	.	-10*	.	.	.
